Screening results as filed in PubChem.
GalR3 antagonist: GalR3 antagonists in HEK293 cells, primary screen, cell-based, fluorescence readout | inhibition, % at 3 µM | hit rate 0.44% among 360,000 | HEK293 GalR3-CNG cAMP membrane potential fluorescence; galR3 body fused to GalR1 C-terminus | Galanin receptor type 3 (Homo sapiens), O60755;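 active = inhibition above the screen-wide average plus 3 SD, cut at about 13% in these data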;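 note: forskolin and galanin both at EC90 stimulate the cells; cAMP rise reported by CNG channel membrane potential dye signal; 0% = forskolin plus galanin with DMSO and 100% = forskolin alone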
Target sequence (O60755 1-299 limits assumed): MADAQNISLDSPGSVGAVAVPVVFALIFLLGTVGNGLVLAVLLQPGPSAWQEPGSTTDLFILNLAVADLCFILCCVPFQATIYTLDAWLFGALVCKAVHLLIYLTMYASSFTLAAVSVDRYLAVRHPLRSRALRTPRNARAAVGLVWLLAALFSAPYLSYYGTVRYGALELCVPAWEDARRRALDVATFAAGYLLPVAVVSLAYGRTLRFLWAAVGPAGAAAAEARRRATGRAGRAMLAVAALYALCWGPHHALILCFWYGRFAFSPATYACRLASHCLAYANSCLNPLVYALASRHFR
NPR2 activator: human GC-B receptor activators, primary screen, HEK293 GC-B cells, cGMP TR-FRET, EC30 CNP. Atrial natriuretic peptide receptor 2 (Homo sapiens), P20594. 0% at EC30 CNP, 100% saturating CNP. activation, % at 10 µM. hit rate 0.11% among 370,000. AID 1920062, 2024;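 active = activation at 10 µM reaching about 35% in either raw or pattern-adjusted values, limit read from the data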
Arrestin-AP2 inh: inhibitors of beta-arrestin/AP2 binding, primary screen, biochemical, GPCR trafficking, flow cytometry; FITC-arrestin peptide / GST-AP2 beads; AP2 beta2 appendage carries R879A mutation; inhibition, % at 10 µM; hit rate 0.31% among 340,000;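 active = inhibition above a set limit, near 3 SD of compounds lacking own fluorescence, cut at about 54% in these data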;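 note: plate controls were DMSO wells for no effect and 5 µM unlabelled arrestin peptide for full effect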
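System: GST-AP2 R879A glutathione beads; medium: PBS, Tween 20 0.05%, BSA 0.1%; reagent: fluorescein-tagged arrestin peptide at 50 nM final; schedule: pre-incubation 12 min, peptide binding 1 h, room temperature; detection: flow cytometry, FL1 (488/535 nm); read-out: inhibition as reduced fluorescein signal on beads, percent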
NPR1 activator: GC-A stimulated cGMP production enhancers – HEK293 GC-A cells, cGMP TR-FRET, EC30 ANP, primary screen; activation, % at 10 µM; 0% at EC30 ANP, 100% saturating ANP; hit rate 0.14% among 370,000; Atrial natriuretic peptide receptor 1 (Homo sapiens), P16066; AID 1671463, 2021; in the data active = activation above about 40%
GalR3 conf: GalR3 antagonist hit confirmation, cell-based, fluorescence, triplicate | shares compounds with GalR3 antagonist | HEK293 GalR3 CNG cAMP biosensor, membrane potential fluorescence; galR3 fused to GalR1 carboxy tail; challenged with forskolin and galanin at EC90 | inhibition, % at 3 µM | hit rate 59% among 1,600 | AID 652245, 2013;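 active = inhibition above the primary screen's cutoff, the mean inhibition of all screened compounds plus 3 SD, cut at about 13% in these data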;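 note: 0% = forskolin plus galanin and 100% = forskolin alone with DMSO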
HEK-CNG parental: nonspecific cAMP agonists in parental HEK-CNG cells, counter-screen for GalR3 antagonist project, cell-based, fluorescence, high throughput; shares compounds with GalR3 antagonist; HEK293-CNG parental cells, cAMP membrane potential fluorescence; normalised: DMSO wells 0%, forskolin wells 100%; activation, % at 3 µM; hit rate 10% among 1,600; AID 652268, 2013; in the data active = activation above about 1.3%
Numbers without * were called inactive; . = not tested or not shown. Compounds with a hit are over-represented: about 0.94% of the library has one in this group of screens.

SMILES	GalR3 antagonist	NPR2 activator	Arrestin-AP2 inh	NPR1 activator	GalR3 conf	HEK-CNG parental
Nc1[nH]c(C(=O)c2ccccc2)c(-c2cccc3ccccc23)c1C(=O)NCc1ccc(F)c(F)c1	-2.0	5.5	.	-4.6	.	.
Cc1cccc(-n2ncc3c2CCCC3NC(=O)c2cccs2)c1C (centres undefined)	-6.1	-3.9	.	-2.8	.	.
Cc1ccc(OCCN2CCN(c3ncnc4sc(C)c(C)c34)CC2)cc1	100.8*	9.0	-1.7	1.6	104.2*	0.5
CN(C)S(=O)(=O)c1ccc(Cl)c(C(=O)NCCNC(=O)c2cc(S(=O)(=O)N(C)C)ccc2Cl)c1	12.7*	0.6	8.4	2.3	8.2	0.3
O=C(Nc1cccc(Cl)c1)NN(c1ccccc1)C1CCS(=O)(=O)C1 (centres undefined)	-2.5	-12.3	.	-7.3	.	.
CCN(CC)S(=O)(=O)c1cccc(NC(=O)COC(=O)c2n[nH]c(=O)c3ccccc23)c1	14.9*	0.4	1.0	4.9	50.5*	-1.3
CC(C)Oc1ccc(F)cc1-c1cc(C(=O)NCc2cccs2)[nH]n1	22.9*	13.0	.	14.0	0.4	0.6
CCOc1cc2c(cc1OC)C(NC(=O)c1ccco1)CC2=O (centres undefined)	16.7*	-0.1	11.4	0.5	-1.2	-0.1
Cc1nnc(SCC(=O)Nc2cccc(S(=O)(=O)N(C)c3ccccc3)c2)s1	12.6*	2.8	-5.5	-0.6	10.1	-0.3
O=C(O)COn1c(-c2ccc(Cl)cc2)nc2ccc(Cl)cc21	30.2*	-5.1	6.3	1.0	13.8*	0.3
CC(C)=CCc1c2c(c3occ(-c4ccc(O)cc4)c(=O)c3c1O)C=CC(C)(C)O2	20.3*	-9.7	1.7	-14.6	24.3*	0.3
COCOCCn1cc(CN2CCS(=O)(=O)N(Cc3ccc(-c4ccc(OC)nc4)cc3)C(C)C2=O)nn1 (centres undefined)	-2.0	1.1	.	3.4	.	.
CCCCCCCn1ccc(=N)cc1	15.8*	2.5	10.1	9.0	32.6*	-0.2
OCC[C@@H]1C[C@@H](O)[C@H](O)[C@]2(CCc3ccccc3O2)O1	.	4.7	33.2	-1.5	18.2*	0.0
Cc1c(NC(=O)Nc2ccc(C(C)(C)C)cc2)c(=O)n(-c2ccccc2)n1C	-7.7	-0.6	32.6	0.0	.	.
CCOc1ccc(-n2c(-c3ccccc3)c[n+]3c2CCCCC3)cc1	51.4*	-3.4	-2.6	0.7	77.6*	0.8
CC(=O)N1C[C@@H](CO)[C@@H]2C[C@H]1c1ccccc1N2C	-4.7	1.5	.	2.6	.	.
COn1c(-c2ccc(Cl)cc2)nc2ccc(Cl)cc21	-7.0	1.6	-8.1	-1.2	.	.
O=C(/C=C/c1cn(-c2ccccc2)nc1-c1ccccc1)Nc1ccc(C(=O)O)cc1	1.6	2.1	-2.0	-3.5	.	.
N#Cc1ccccc1S(=O)(=O)NC(=O)[C@H]1O[C@@H](n2cnc3c(N)ncnc32)[C@H](O)[C@@H]1O	20.9*	1.1	.	2.3	45.0*	1.4*
COCCn1c(C)cc(C(=O)CSc2ccc3ccccc3n2)c1C	-0.7	0.2	2.1	-4.8	.	.
CCOc1ccc(NC(=S)NC(=O)c2c(Cl)cnn2CC)c([N+](=O)[O-])c1	13.5*	-1.9	-9.8	-2.6	8.8	-0.4
COc1cccc(C(=O)N2CCN(C(=O)c3cccc4ccccc34)CC2)c1OC	0.0	7.1	5.9	-0.8	.	.
Cc1ccc(CN2CCCCC(NC(=O)c3ccc(F)c(F)c3)C2=O)cc1 (centres undefined)	.	-2.9	.	4.7	.	.
C=CCn1c(-c2ccc(S(=O)(=O)N3CCOCC3)cc2)csc1=Nc1ccccc1	-2.8	3.5	-4.6	-4.4	.	.
CCC(=O)OCCNc1cc(Sc2nccn2C)c2nonc2c1[N+](=O)[O-]	40.8*	12.3	17.0	24.2	20.6*	0.4
C[C@H]1C[C@H]2[C@@H]3CCC4=CC(=O)C=C[C@]4(C)[C@@]3(F)[C@@H](O)C[C@]2(C)[C@@]1(O)C(=O)CO	27.7*	3.7	12.9	-2.0	43.7*	3.9*
